The target in assay [1] is T1, Alcohol dehydrogenase (Equus caballus) (UniProt P00327+P00328). The assay is described as follows: Reversible inhibition of horse liver alcohol dehydrogenase using ethanol as substrate by stopped-flow method in presence of 1 mM NAD+.
Assay [2] deals with Alcohol dehydrogenase (Equus caballus, UniProt P00327+P00328). The assay is described as follows: Inhibition of horse liver alcohol dehydrogenase using ethanol as substrate assessed as dissociation constant by spectrophotometric titration in presence of 1 mM NAD+. An outline of the steps:
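Difference titration at 300 nm, 0.1 M sodium phosphate pH 7.0, 25 °C, 1 mM NAD⁺, in a double-sector cuvette (0.438-mm path) against a separated-sector reference. Either 19–27 μM enzyme was titrated with pyrazole, or 100 μM pyrazole was titrated with enzyme. Kd from a Scatchard least-squares fit; SD of three determinations.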

The target in assay [3] is T1, Alcohol dehydrogenase (Equus caballus). Briefly: Competitive inhibition of horse liver alcohol dehydrogenase using ethanol as substrate by spectrophotometric titration in presence of 1 mM NAD+. Summed up: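 Purified horse liver EE isoenzyme, dialysed and gel-filtered free of ethanol; 10 nM enzyme. Ethanol varied at 0.4–2 mM with NAD⁺ fixed at 1 mM, in 33 mM sodium phosphate pH 7, 25 °C. Rates recorded spectrophotometrically. Constants come from fitting to the competitive inhibition equation; errors are standard errors of the fit.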

The target is the same in assay [4]. The assay is described as follows: Reversible inhibition of horse liver alcohol dehydrogenase using ethanol as substrate assessed as increase in enzyme activity at 1 mM measured after 40 mins of 100-fold dilution by stopped-flow method in presence of NAD+. Also on record: scale not given: the % may be the effect or the level left. Summed up: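 0.94 μN enzyme was preincubated with 1 mM NAD⁺ and 1 mM pyrazole, then diluted 100-fold into assay mix (0.55 M ethanol, 1.75 mM NAD⁺, pH 9, 25 °C). NAD⁺ reduction followed at 340 nm for 40 min. Rates were taken as tangents at various times and expressed versus the original activity; an apparent first-order dissociation rate constant was derived.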

Assay [5] shares this target. The assay is described as follows: Reversible inhibition of horse liver alcohol dehydrogenase using ethanol as substrate at 1 mM measured after 100-fold dilution in presence of NAD+. Further details: scale not given: the % may be the effect or the level left.
Assay [6] shares this target. The assay is described as follows: Reversible inhibition of horse liver alcohol dehydrogenase using ethanol as substrate assessed as remaining enzyme activity at 1 mM by stopped-flow method in presence of 1 mM NAD+.
Assay [7] shares this target. Briefly: Inactivation of horse liver alcohol dehydrogenase using ethanol as substrate at 10 mM up to 5 mins by spectrophotometric titration. An outline of the steps:
(§1)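 Enzyme (1 mg/mL) incubated with reagent under 5 min in 0.1 M Na₂P₂O₇ adjusted to pH 8.0 with H₃PO₄, 25 °C, with NAD⁺ where stated. Then 10 μL of reaction mixture diluted into 1 mL standard assay mixture, and the initial velocity of NADH production measured. Activity is given relative to the original.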

The target is the same in assay [8]. The assay is described as follows: Inactivation of horse liver alcohol dehydrogenase using ethanol as substrate at 10 to 200 mM up to 5 mins by spectrophotometric titration in presence of 1 mM NAD+. An outline of the steps:
as §1

The target is the same in assay [9]. Briefly: Inactivation of horse liver alcohol dehydrogenase using ethanol as substrate at 200 mM up to 5 mins by spectrophotometric titration. Summed up:
as §1

The target is the same in assay [10]. The assay is described as follows: Reversible inhibition of horse liver alcohol dehydrogenase using ethanol as substrate assessed as reduction in enzyme activity at 0.1 mM compound in diluted assay mixture measured after 20 to 40 mins by stopped-flow method in presence of NAD+.

Activity calls are given as the source filed them. The calls are words filed in the database; no cut-off is given here.

As a reminder, the Kd is the free concentration of one partner at which half of the binding sites on the other are occupied at equilibrium, for simple one-to-one binding. For `c1cn[nH]c1` [PYRAZOLE], the Activity in [1] worked out at 3 ×10⁵ /M/s. In addition, the Kd in [2] amounted to 0.2 µM.

In general, inhibition refers to how much of the control response was suppressed. For `OCCCc1cc[nH]n1`, the Kd in assay [2] is 60 µM. The inhibition result in assay [3] was “Active”.

In the case of `OCCCc1cn[nH]c1`, in [2], the Kd came out at 0.56 µM.

With `ClCCc1cc[nH]n1`, the figures for the Activity in assay [4], in [5] and in [6] were no less than 48%, 10% and 67%, respectively. For the same molecule, in assay [2], the Kd is 200 µM. Also, the inhibition entry in assay [3] was “Active”.

Consider `ClCc1cn[nH]c1`, for which the Kd in [2] came out at 2.7 µM.

For `ClCCCc1cn[nH]c1`, the Kd in [2] is 0.02 µM.

As to `O=C(O)c1cc[nH]n1`, in assay [2], the Kd turned out to be 6500 µM. Further, in assay [3], the inhibition entry was “Active”.

Regarding `Cc1cn[nH]c1` [FOMEPIZOLE], the Kd in [2] turned out to be 0.013 µM.

For the molecule `OCc1cc[nH]n1`, in assay [2], the Kd stood at 150 µM. Moreover, the inhibition entry in [3] is “Active”.

Take `CC(=O)c1cc[nH]n1`: the Kd in [2] was 5100 µM. Besides, in assay [3], the inhibition entry was “Active”.

On to `OCCc1cn[nH]c1`, for which, in assay [2], the Kd amounted to 0.77 µM.

Take `ClCc1cc[nH]n1`: the figures for the Activity in assay [7] and in assay [9] were 36% and 98%, respectively. Further, the outcome in assay [8] was inactive. For the same molecule, the inhibition entry in [3] was “Active”.

As to `OCc1cn[nH]c1`, the Kd in assay [2] was 3.6 µM.

In the case of `ClCCCc1cc[nH]n1`, the inhibition in assay [10] was determined as 52%. Also, the Activity in assay [4] was no less than 48%; in [5] it was 10%; in assay [6], 67%. Besides, the Kd in assay [2] is 40 µM. The inhibition result in [3] was “Active”.

On to `Cc1cc[nH]n1`, for which the Kd in assay [2] is 125 µM. Also, the inhibition result in [3] is “Active”.

Regarding `OCCc1cc[nH]n1`, the Kd in [2] turned out to be 170 µM. Besides, in assay [3], the inhibition result is “Active”.

For the origin of these results see ChEMBL document CHEMBL3272109, “3-Substituted pyrazole derivatives as inhibitors and inactivators of liver alcohol dehydrogenase” (J Med Chem, 1979).
